An excerpt weighted towards active compounds, which were near 3% of everything screened.
PfHsp90 yeast 2 – reduces growth (ATP signal) of yeast expressing P. falciparum Hsp90; S. cerevisiae expressing PfHsp90, BacTiter-Glo ATP, 48 h; yeast lacking PDR1 and PDR3 efflux regulators; inhibition, % at 9.4 µM; 0.32% of 310,000 active; AID 504621;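 active means every replicate shows inhibition above about 80%, whatever the replicate mean, limit read from the data; inconclusive means mean inhibition reaches the set limit but some replicate falls short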;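 further: 0% = DMSO neutral controls and 100% = 20 µM radicicol positive controls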
N-glyco inh – N-linked glycosylation inhibition. D54 ERlucT glycosylation luciferase reporter, 24 h; percent of 100 nM tunicamycin response. reporter increase, % at 12.5 µM. 0.23% of 360,000 active;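 active means mean luciferase reporter signal, scaled so untreated is 0 and the glycosylation-blocking control 100, at or above a set limit in every replicate; inconclusive means mean reaches the limit but not every replicate does; inactive means mean below the limit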;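 further: luciferase carries N-glycosylation sites so blocking glycosylation raises the light; 0% = median of neutral control wells and 100% = median of 100 nM tunicamycin wells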
HSF-1 act – increases HSF-1 driven luciferase reporter signal. 1.7% of 300,000 active. activation, % at 9 µM. NIH3T3-HGL HSF-1 luciferase reporter, MG132, 8 h; 100% = twice DMSO control signal;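 active means mean replicate activation of at least 50% with a set share of replicates each reaching 50%; inconclusive means only one of those two conditions met; inactive means mean below 50% and too few replicates reaching it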;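 further: 0% = median of the neutral control wells and 100% = twice that signal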
PvdQ acylase – P. aeruginosa PvdQ acylase inhibition | purified PvdQ acylase, fluorescence plate reader | inhibition, % at 10 µM | 0.063% of 340,000 active | AID 488965; in the data active means inhibition above about 30%, passing the limit was not always enough; inconclusive means no clear call, values can overlap the other calls;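 further: 0% = vehicle neutral wells and 100% = reference inhibitor wells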
CaV13 ICDI inh – Disruptors of the CACNA1D IQ motif to Ca2+-dependent inactivation inhibitor domain association, primary screening, Förster resonance energy transfer in intact living … | inhibition, % at 12.3 µM | 0.098% of 340,000 active | HEK cells, CFP/YFP FRET ICDI-IQ, plate reader, 10 min; percent FRET-ratio fall versus neutral wells | AID 743397;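 active means mean replicate inhibition of at least 30% and at least 1% of replicates passing that level; inconclusive means only one of the two criteria is met; inactive means neither criterion is met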;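 further: 0% = median of the neutral control wells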
T cruzi repl – T. cruzi replication inhibition; inhibition, % (no concentration beside the values); T. cruzi beta-gal in NIH3T3, luminescence, 90 h; 1.4% of 300,000 active;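 active means mean inhibition across valid replicates above about 55%, limit read from the data; inconclusive means mean below that limit but half or more replicates reach it; inactive means mean below it, under half of replicates reach it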;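 further: signal also drops with host cell toxicity which is not excluded here; 0% = plate median of DMSO wells and 100% = zero luminescence signal; higher percent means less beta-gal luminescence so fewer parasites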
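System: mouse NIH/3T3 fibroblasts infected with β-gal-expressing T. cruzi Tulahuen C4 / Input: NIH/3T3 cells, 5,000 per well / Buffer or medium: Low-serum DMEM with 2% FBS / Probe or stimulus: 5000 reporter trypomastigotes per well / Schedule: ≥90 h infection period, 3 h prior cell attachment / Measured by: GalScreen luminescence, 60 min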
Numbers without * were called inactive; ? = inconclusive; nt = no result shown.

SMILES	PfHsp90 yeast 2	N-glyco inh	HSF-1 act	PvdQ acylase	CaV13 ICDI inh	T cruzi repl
CCCCCCOC(=O)c1ccc(OC(=O)c2cccnc2)cc1	6.2	0.2	58.4*	-6.8	nt	8.1
COC(=O)c1cccc(CSc2nc3ccccc3[nH]2)c1	-3.8	-2.1	54.6*	-7.6	-5.8	-11.7
O=C(Nc1ccc(F)cc1)c1cccc(C(=O)Nc2ccc(F)cc2)c1	50.9	0.1	-8.4	-13.2	-19.1	-9.2
Cc1cc2oc(=O)cc(CN3CCN(Cc4ccccc4)CC3)c2cc1Cl	13.0	-2.4	24.2	-18.9	nt	?
Cc1oc(-c2ccccc2Cl)nc1CN1CCCCC1c1cccnc1 (stereo not given)	-7.8	1.8	-7.7	-8.0	4.1	59.2*
CC(C)(Oc1ccc(Cl)cc1)C(=O)Nc1ccc2oc(-c3ccncc3)nc2c1	16.4	1.5	110.1*	-9.7	-1.7	13.0
Cc1c(Cl)cccc1NC(=S)N(Cc1cccnc1)Cc1ccccc1Cl	nt	-7.0	5.3	-9.4	-1.5	75.3*
CCn1nc(C)cc1-c1nnc(SCC(=O)Nc2ccccc2)n1CCCOC	-0.1	0.8	-0.4	2.7	-4.4	6.9
CC(=O)N(C1=C(Cl)C(=O)c2ccccc2C1=O)C1CCCCC1	109.1*	20.8	-31.3	5.4	15.6	57.7*
COc1ccc(C(=O)/C=C2/C(=O)Nc3ccccc32)cc1OC	-14.3	28.8*	242.8*	0.9	-19.0	13.4
CCN(CC)CCCNC(=O)c1cc2c(Cl)nc3ccccc3c2s1	5.9	1.8	42.4	-21.4	-6.0	49.7
O=[N+]([O-])c1cccc(-c2nnc(-c3ccc4c(c3)OCO4)o2)c1	-1.0	-5.5	-6.5	-8.2	-4.4	1.7
Cc1ccc(S(=O)(=O)N(C)[C@H]2C[C@H]3c4cc(-c5ccc6c(c5)OCO6)ccc4CCN3C[C@H]2[C@H](C)O)cc1	nt	nt	nt	nt	-3.9	nt
COC(=O)[C@]12CCCCC=C1N(CCC1=CCCCC1)C(=O)[C@H](CC(=O)NCc1ccccc1)C2	nt	nt	nt	nt	-4.3	nt
Cc1c(C#N)c(NC(=O)CCl)n(Cc2ccccc2)c1C	-9.6	2.0	57.1*	-6.8	-4.0	?
O=C1c2ccccc2C(=O)N1CCc1csc(-c2cccc(Cl)c2)n1	17.7	0.5	-50.9	9.8	nt	-11.0
O=C(CNC(=O)C1CCCCC1)OCC(=O)c1ccc(Br)cc1	6.8	2.6	64.6*	-13.3	-6.8	-3.4
Cc1ccc(Nc2nc(N)nc(CCl)n2)cc1	8.7	5.7	39.1	-14.4	-4.7	3.1
Cc1ccc(C(=O)N/C(=C\c2ccco2)C(=O)NCCc2c[nH]c3ccccc23)cc1	-7.3	30.3*	-6.8	0.2	-4.3	-10.1
COc1cc2nc(Nc3ccc(C)c(C)c3)nc(N)c2cc1OC	3.9	-6.3	-15.7	-16.9	-18.4	56.1*
C(=C1/CCCC2=C1Nc1ncnn1C2c1ccccc1)/c1ccccc1 (stereo not given)	nt	nt	90.1*	nt	nt	73.9*
C[C@H]1CN([C@@H](C)CO)C(=O)CCCn2nncc2CO[C@@H]1CN(C)Cc1ccc2cccnc2c1	nt	nt	nt	nt	-5.5	nt
CCCCCC(=O)N(O)C1CC(=O)N(c2ccccc2)C1=O (stereo not given)	105.3*	23.8	nt	-10.1	-4.9	-9.5
O=C(CSc1nc2ccccc2c2nc3ccccc3n12)NCc1ccco1	-17.6	1.5	103.3*	-7.3	-4.9	12.0
CC1Oc2cc3oc4c(O)c5c(cc4c(=O)c3c(O)c2C1(C)C)C=CC(C)(C)O5 (stereo not given)	nt	nt	-23.8	nt	nt	9.5
SMILES	PfHsp90 yeast 2	N-glyco inh	HSF-1 act	PvdQ acylase	CaV13 ICDI inh	T cruzi repl
O=C(COc1ccccc1)NC(=S)Nc1cccc2cc(O)ccc12	28.1	nt	85.0*	-12.3	-2.4	3.9
O=S1(=O)c2cc(Cl)ccc2N2CC[C@H](C2)N1Cc1ccc(Cl)c(Cl)c1	nt	nt	nt	nt	-5.4	nt
O=C(/C=C/Nc1ccc(F)cc1)c1cccs1	10.4	-11.5	64.9*	20.6	nt	-11.2
Cc1ccc(CSCCNS(=O)(=O)c2ccc([N+](=O)[O-])cc2)cc1	-43.0	1.0	-3.9	-10.6	nt	68.2*
CC(=O)Nc1ccc(NC2=Nc3ccccc3N3C2=Nc2c(c(C)nn2-c2ccccc2)C3c2ccccc2)cc1 (stereo not given)	-13.9	0.3	1.6	5.7	-6.9	10.1
COc1ccc(C2=CC3=CC(=O)C(C)(O)C(=O)C3=CO2)cc1 (stereo not given)	nt	nt	-9.5	nt	nt	-18.2
O=[N+]([O-])c1ccc(-c2cn3ccccc3n2)cc1	nt	-6.2	9.4	nt	-2.4	-26.2
CCOC(=O)c1cnc(-n2nc(C)cc2C)nc1Nc1ccc(C)cc1	1.2	0.2	-9.0	0.3	-3.6	10.3
CCOC(=O)N[C@H](C(=O)N1CCC[C@H]1C(=O)NC1CCCC1)c1ccccc1	nt	nt	nt	nt	-3.3	nt
Cc1ccc(C)c(/C=C/C(=O)c2ccccc(=O)c2O)c1	103.2*	14.1	?	8.8	-3.2	58.4*
CCOc1ccc(CN(C)CC(=O)Nc2cc(OC)c([N+](=O)[O-])cc2C)cc1	14.4	-1.5	7.2	-1.9	-3.2	58.8*
Cc1nnc(SCC(=O)c2ccc(Br)cc2)s1	4.0	0.1	66.6*	-9.5	5.3	-18.7
Cc1c(C(=O)NN2CCCCC2)nn(-c2ccc(Cl)cc2Cl)c1-c1ccc(I)cc1	nt	nt	15.4	nt	nt	55.5*
CC(C)=CCc1cc2c(=O)c3c(O)c4c(cc3oc2c(O)c1O)OC(C)C4(C)C (stereo not given)	nt	nt	-25.2	nt	nt	67.1*
CN(C)CCCN(C(=O)c1ccc(Cl)s1)c1nc2cc3c(cc2s1)OCO3	28.3	-3.9	6.4	-10.3	-13.5	?
O=C(c1cnn(-c2ccccc2)c1)c1ccc2ccccc2c1O	9.7	2.0	57.6*	3.4	-4.7	-13.8
O=C(/C=C/Nc1ccc(F)cc1)c1ccc(Br)cc1	-1.0	-9.0	65.4*	-13.6	-20.2	-11.2
C[C@H](CO)N1C[C@H](C)[C@@H](CN(C)S(C)(=O)=O)OCc2cn(nn2)CCCC1=O	nt	nt	nt	nt	-4.0	nt
CC12CCC(C(NC(=S)NN)C1=O)C2(C)C (stereo not given)	-7.2	-1.0	nt	-10.1	-9.7	nt
Cc1nc(N2CCN(Cc3ccccc3)CC2)nc2c1C(=O)CC(C)C2 (stereo not given)	-30.8	-3.4	-2.7	-8.8	-6.1	71.5*
CCCCCCOc1ccc(N2C(=O)CC(N3CCC(C(=O)OCC)CC3)C2=O)cc1 (stereo not given)	106.4*	2.3	5.2	2.9	nt	0.6
Cc1cccc(OCCNc2cc(N3CCOCC3)ccc2[N+](=O)[O-])c1	27.3	2.9	48.8	3.1	-8.0	24.2
C=CCN1C(=O)c2n[nH]c(C)c2C1c1ccc(C)cc1 (stereo not given)	nt	nt	nt	nt	-4.6	nt
O=C(c1ccc([N+](=O)[O-])s1)N1CCN(c2ccccc2)CC1	3.4	-1.8	nt	-10.4	-9.0	69.5*
c1ccc(Cc2cnc(N3CCN(Cc4ccc5c(c4)OCCO5)CC3)nc2)cc1	nt	nt	nt	nt	-7.2	nt
Fc1ccc(N2CCN(c3ncnc4c3nnn4Cc3ccccc3Cl)CC2)cc1	10.4	-0.6	-8.7	-17.7	nt	62.9*
CN1OC[C@@H]2CN(C(=O)C(C)(C)C)[C@H](c3ccc(-c4cccnc4)cc3)C[C@@H]21	nt	1.0	nt	nt	-10.5	nt

Screening results as filed in PubChem.
